ChEMBL document CHEMBL1129636 (J Med Chem, 1996)

Tests used:
[1] = target: T1, Glutamate receptor ionotropic, kainate 2 (Homo sapiens, UniProt Q13002); assay: Electrophysiological activity at 10 uM domoate from HEK293 cells transfected with Ionotropic glutamate receptor kainate 2; type: functional, cell-based
Outline: (§1)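 Whole-cell voltage clamp (tight-seal patch clamp) of HEK293 line EAA4-9 stably expressing human GluR6, with cells plated on glass coverslips. Bath: NaCl 138, CaCl2 5, MgCl2 1, KCl 5, HEPES 10, glucose 10 mM, pH 7.4. Pipette: KCl 140, MgCl2 1, HEPES 10, EGTA 0.1 mM, pH 7.2. Test agonist at 1, 10 or 30 uM by bath perfusion with 2.5 uM concanavalin A. Inward current expressed as percent of the response to 1 uM domoate.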

[2] = target: T1, Glutamate receptor ionotropic, kainate 2; assay: Inhibition of [3H]kainate binding at ionotropic glutamate receptor kainate 2
Outline: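 Frozen EAA4-9 cells (HEK293 stably expressing human GluR6) lysed in ice-cold water and pelleted at 50000g. Membranes washed in 50 mM Tris-HCl, pH 7.5 at 5 °C, to remove glutamate. Nonspecific binding defined with 1 mM L-glutamate, and bound ligand separated by centrifugation. Ki reported.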

[3] = target: T1, Glutamate receptor ionotropic, kainate 2; assay: Electrophysiological activity at 30 uM domoate from HEK293 cells transfected with ionotropic glutamate receptor kainate 2; type: functional, cell-based; outline: as §1
[4] = target: Glutamate receptor ionotropic, kainate 2 (Rattus norvegicus, UniProt P42260); assay: Inhibition of [3H]kainate binding at rat forebrain ionotropic glutamate receptor kainate 2
[5] = target: T1, Glutamate receptor ionotropic, kainate 2; assay: Electrophysiological activity at 1 uM domoate from HEK293 cells transfected with ionotropic glutamate receptor kainate 2; type: functional, cell-based; outline: as §1

Sequence of Glutamate receptor ionotropic, kainate 2 (Rattus norvegicus, UniProt P42260) (P42260 whole entry): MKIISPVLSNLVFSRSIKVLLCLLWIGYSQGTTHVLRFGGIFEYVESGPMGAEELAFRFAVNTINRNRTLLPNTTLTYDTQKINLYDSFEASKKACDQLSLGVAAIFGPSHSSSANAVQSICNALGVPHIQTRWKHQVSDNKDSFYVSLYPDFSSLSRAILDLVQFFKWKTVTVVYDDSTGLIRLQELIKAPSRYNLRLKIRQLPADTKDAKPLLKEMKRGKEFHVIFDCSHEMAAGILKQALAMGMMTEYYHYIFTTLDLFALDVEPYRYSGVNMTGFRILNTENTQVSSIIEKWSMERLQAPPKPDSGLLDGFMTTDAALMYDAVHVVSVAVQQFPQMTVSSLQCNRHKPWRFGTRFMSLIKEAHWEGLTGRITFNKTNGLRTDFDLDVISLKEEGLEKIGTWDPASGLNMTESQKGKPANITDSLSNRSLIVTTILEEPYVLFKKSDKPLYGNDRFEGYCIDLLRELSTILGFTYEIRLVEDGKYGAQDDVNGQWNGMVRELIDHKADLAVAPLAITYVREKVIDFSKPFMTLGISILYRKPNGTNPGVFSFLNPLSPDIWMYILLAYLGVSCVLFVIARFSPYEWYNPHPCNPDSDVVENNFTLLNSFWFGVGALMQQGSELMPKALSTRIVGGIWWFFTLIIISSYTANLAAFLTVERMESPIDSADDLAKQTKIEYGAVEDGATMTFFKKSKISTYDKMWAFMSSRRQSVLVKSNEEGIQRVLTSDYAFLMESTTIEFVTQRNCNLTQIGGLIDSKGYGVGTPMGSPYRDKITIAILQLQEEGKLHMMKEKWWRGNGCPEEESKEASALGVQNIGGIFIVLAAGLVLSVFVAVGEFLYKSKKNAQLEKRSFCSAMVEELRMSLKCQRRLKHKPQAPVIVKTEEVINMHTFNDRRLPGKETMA
T1 sequence (Q13002 whole entry, the tested form may be a part): as the sequence (P42260 whole entry) above, with S5F, V7I, L11P, S14R, S16T, I17V, V19L, V494A counted along it

Row | Structure (SMILES) | Response [1] | Ki [2] [nM] | Response [3] | Ki [4] [nM] | Response [5]
1 | C=C(c1cccc(OCCCC)c1)[C@H]1CN[C@H](C(=O)O)[C@H]1CC(=O)O | 8% | 275 | 40% | 23.3 | 5%
2 | C=C(c1ccc(OCCc2ccccc2)cc1)[C@H]1CN[C@H](C(=O)O)[C@H]1CC(=O)O | 52% | 126 | 66% | 6.2 | 16%
3 | C=C(c1ccc(C)c(C)c1)[C@H]1CN[C@H](C(=O)O)[C@H]1CC(=O)O | 89% | 108 | 98% | 2.3 | 50%
4 | C=C(c1ccccc1)[C@H]1CN[C@H](C(=O)O)[C@H]1CC(=O)O | 81% | 29.8 | 80% | 1.6 | 48%
5 | C=C(C)c1ccc(C(=C)[C@@H]2CN[C@H](C(=O)O)[C@H]2CC(=O)O)cc1 | – | 2300 | – | 5400 | –
6 | C=C(c1ccc(-c2ccccc2)cc1)[C@H]1CN[C@H](C(=O)O)[C@H]1CC(=O)O | 58% | 131 | 66% | 9.1 | 36%
7 | C=C(c1ccc(C)cc1)[C@H]1CN[C@H](C(=O)O)[C@H]1CC(=O)O | 72% | 41.1 | 76% | 2.6 | 61%
8 | C=C(c1ccc(OCCCC)cc1)[C@H]1CN[C@H](C(=O)O)[C@H]1CC(=O)O | 86% | 147 | 99% | 2.8 | 33%
9 | C=C(c1cccc(OCCc2ccccc2)c1)[C@H]1CN[C@H](C(=O)O)[C@H]1CC(=O)O | 43% | 667 | 70% | 16 | 6%
10 | C=C(c1cccc(OCCC(c2ccccc2)c2ccccc2)c1)[C@@H]1CN[C@H](C(=O)O)[C@H]1CC(=O)O | 0% | > 10000 | 0% | 3000 | 0%
11 | C=C(c1ccc(OCCCCC)c(C)c1)[C@H]1CN[C@H](C(=O)O)[C@H]1CC(=O)O | 46% | 663 | 58% | – | 17%
12 | C=C(c1ccc(CCC)cc1)[C@H]1CN[C@H](C(=O)O)[C@H]1CC(=O)O | 54% | 147 | 66% | 3.6 | 24%
13 | C=C(c1cccc(-c2ccccc2)c1)[C@H]1CN[C@H](C(=O)O)[C@H]1CC(=O)O | 98% | 90.6 | 103% | 2.1 | 65%
14 | C=C(C)[C@H]1CN[C@H](C(=O)O)[C@H]1CC(=O)O | 85% | – | 101% | – | 39%
15 | C=C(c1ccc(C(C)(C)C)cc1)[C@H]1CN[C@H](C(=O)O)[C@H]1CC(=O)O | 31% | 263 | 46% | 18.5 | 8%
16 | C=C(c1ccc(F)cc1)[C@H]1CN[C@H](C(=O)O)[C@H]1CC(=O)O | 76% | 38.4 | 78% | 2.7 | 43%
17 | C=C(c1ccc(CCCC)cc1)[C@H]1CN[C@H](C(=O)O)[C@H]1CC(=O)O | 57% | 146 | 63% | 4.8 | 11%
18 | C=C(c1cc(C)cc(C)c1)[C@H]1CN[C@H](C(=O)O)[C@H]1CC(=O)O | 73% | 169 | 108% | 9.5 | 23%

Row | Structure (SMILES) | Response [1] | Ki [2] [nM] | Response [3] | Ki [4] [nM] | Response [5]
19 | C=C(c1ccc(Oc2ccccc2)cc1)[C@H]1CN[C@H](C(=O)O)[C@H]1CC(=O)O | 59% | 210 | 62% | 11.9 | 15%
20 | C=C(c1ccc(OC)cc1)[C@H]1CN[C@H](C(=O)O)[C@H]1CC(=O)O | 76% | 57.4 | 82% | 3.9 | 37%
21 | CC(c1cccc(-c2ccccc2)c1)[C@H]1CN[C@H](C(=O)O)[C@H]1CC(=O)O (some centres undefined) | 14% | > 10000 | 16% | – | 12%
22 | C=C(c1ccc(F)c(C)c1)[C@H]1CN[C@H](C(=O)O)[C@H]1CC(=O)O | 76% | 54.3 | 100% | 1.9 | 38%
23 | C=C(c1cccc(OC)c1)[C@H]1CN[C@H](C(=O)O)[C@H]1CC(=O)O | 77% | 93.5 | 87% | 3.5 | 46%
24 | C=C(c1ccc(CC)cc1)[C@H]1CN[C@H](C(=O)O)[C@H]1CC(=O)O | 63% | 82.2 | 73% | 7.7 | 22%
25 | C=C(c1cccc(C)c1)[C@H]1CN[C@H](C(=O)O)[C@H]1CC(=O)O | 75% | 123 | 74% | 2.2 | 29%
26 | C=C(c1ccc(OCCc2ccccc2)c(OC)c1)[C@H]1CN[C@H](C(=O)O)[C@H]1CC(=O)O | 20% | 1280 | 44% | – | 2%
27 | C=C(c1ccc(OCCc2ccccc2)c(C)c1)[C@H]1CN[C@H](C(=O)O)[C@H]1CC(=O)O | 64% | 129 | 71% | – | 12%
28 | C=C(c1ccccc1)[C@@H]1CN[C@H](C(=O)O)[C@H]1CC(=O)O | Neurotoxic | 6970 | Neurotoxic | 230 | Neurotoxic
29 | C=C(c1cccc(-c2ccccc2)c1)[C@@H]1CN[C@H](C(=O)O)[C@H]1CC(=O)O | 0% | 3110 | 0% | – | 0%
30 | CC(c1ccccc1)[C@H]1CN[C@H](C(=O)O)[C@H]1CC(=O)O (some centres undefined) | 0% | > 10000 | 0% | – | 0%
31 | C=C(c1ccc(OCCCCCc2ccccc2)cc1)[C@H]1CN[C@H](C(=O)O)[C@H]1CC(=O)O | 13% | 1300 | 27% | 126 | 0%
32 | C=C(c1cccc(OCCC(c2ccccc2)c2ccccc2)c1)[C@H]1CN[C@H](C(=O)O)[C@H]1CC(=O)O | 6% | 2420 | 14% | 210 | 3%
33 | C=C(c1ccc(Cl)cc1)[C@H]1CN[C@H](C(=O)O)[C@H]1CC(=O)O | 78% | 31.7 | 83% | 3.9 | 52%
34 | C=C(CC)c1ccc(C(=C)[C@H]2CN[C@H](C(=O)O)[C@H]2CC(=O)O)cc1 | 38% | 288 | 52% | 9 | 15%
35 | C=C(C)c1ccc(C(=C)[C@H]2CN[C@H](C(=O)O)[C@H]2CC(=O)O)cc1 | 61% | 132 | 66% | 3.6 | 17%
